# Measured values reported in ChEMBL document CHEMBL4325889, “Natural products hybrids: 3,5,4'-Trimethoxystilbene-5,6,7-trimethoxyflavone chimeric analogs as potential cytotoxic agents against diverse human cancer cells” (Eur J Med Chem, 2019).
# Assays:
# Format in all cases: functional
# SN12C = experiment: Growth inhibition of human SN12C cells at 10 uM after 48 hrs by SRB assay relative to control; conditions: read-out: GI
# Method in brief: (§1)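 Screened at the National Cancer Institute by the standard NCI protocol using the sulforhodamine B assay, which measures cellular protein. Single dose of 10 µM. Result is percent growth inhibition; values above 100% mean cell number fell below the initial population. Values are the average of duplicates.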
# NCI-H460 = experiment: Growth inhibition of human NCI-H460 cells at 10 uM after 48 hrs by SRB assay relative to control; conditions: NCI-H460, 48 h, read-out: GI; method in brief: as §1
# Hs-578T = experiment: Growth inhibition of human Hs 578T cells at 10 uM after 48 hrs by SRB assay relative to control; conditions: read-out: GI; method in brief: as §1
# CCRF-CEM = experiment: Growth inhibition of human CCRF-CEM cells at 10 uM after 48 hrs by SRB assay relative to control; conditions: read-out: GI; method in brief: as §1
# DU-145 = experiment: Growth inhibition of human DU145 cells at 10 uM after 48 hrs by SRB assay relative to control; conditions: DU-145, 48 h, read-out: GI; method in brief: as §1
# OVCAR-3 = experiment: Growth inhibition of human OVCAR3 cells at 10 uM after 48 hrs by SRB assay relative to control; conditions: OVCAR-3, 48 h, read-out: GI; method in brief: as §1
# OVCAR-4 = experiment: Growth inhibition of human OVCAR4 cells at 10 uM after 48 hrs by SRB assay relative to control; conditions: OVCAR-4, 48 h, read-out: GI; method in brief: as §1
# SK-MEL-5 = experiment: Growth inhibition of human SK-MEL-5 cells at 10 uM after 48 hrs by SRB assay relative to control; conditions: SK-MEL-5, 48 h, read-out: GI; method in brief: as §1
# NCI-H226 = experiment: Growth inhibition of human NCI-H226 cells at 10 uM after 48 hrs by SRB assay relative to control; conditions: NCI-H226, 48 h, read-out: GI; method in brief: as §1
# UACC-62 = experiment: Growth inhibition of human UACC62 cells at 10 uM after 48 hrs by SRB assay relative to control; conditions: UACC-62, 48 h, read-out: GI
# Method in brief: (§2)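 NCI screen against its human cancer cell line panel by the standard NCI protocol, SRB protein stain. Single dose of 10 μM. Percent growth inhibition versus control; values above 100% mean the cell population fell below the starting number. Each value is the mean of duplicates.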
# ACHN = experiment: Growth inhibition of human ACHN cells at 10 uM after 48 hrs by SRB assay relative to control; conditions: read-out: GI; method in brief: as §1
# NCI-H522 = experiment: Growth inhibition of human NCI-H522 cells at 10 uM after 48 hrs by SRB assay relative to control; conditions: NCI-H522, 48 h, read-out: GI; method in brief: as §1
# K562 = experiment: Growth inhibition of human K562 cells at 10 uM after 48 hrs by SRB assay relative to control; conditions: K562, 48 h, read-out: GI; method in brief: as §1
# OVCAR-8 = experiment: Growth inhibition of human OVCAR8 cells at 10 uM after 48 hrs by SRB assay relative to control; conditions: OVCAR-8, 48 h, read-out: GI; method in brief: as §1
# HOP-62 = experiment: Growth inhibition of human HOP62 cells at 10 uM after 48 hrs by SRB assay relative to control; conditions: HOP-62, 48 h, read-out: GI; method in brief: as §1
# 786-0 = experiment: Growth inhibition of human 786-0 cells at 10 uM after 48 hrs by SRB assay relative to control; conditions: 786-0, 48 h, read-out: GI; method in brief: as §1
# HCT-15 = experiment: Growth inhibition of human HCT15 cells at 10 uM after 48 hrs by SRB assay relative to control; conditions: HCT-15, 48 h, read-out: GI; method in brief: as §1
# UACC-257 = experiment: Growth inhibition of human UACC257 cells at 10 uM after 48 hrs by SRB assay relative to control; conditions: UACC-257, 48 h, read-out: GI; method in brief: as §2
# SW-620 = experiment: Growth inhibition of human SW620 cells at 10 uM after 48 hrs by SRB assay relative to control; conditions: SW-620, 48 h, read-out: GI; method in brief: as §2
# RPMI-8226 = experiment: Growth inhibition of human RPMI8226 cells at 10 uM after 48 hrs by SRB assay relative to control; conditions: RPMI-8226, 48 h, read-out: GI; method in brief: as §1
# RXF 393 = experiment: Growth inhibition of human RXF393 cells at 10 uM after 48 hrs by SRB assay relative to control; conditions: RXF 393, 48 h, read-out: GI; method in brief: as §1
# MOLT-4 = experiment: Growth inhibition of human MOLT4 cells at 10 uM after 48 hrs by SRB assay relative to control; conditions: MOLT-4, 48 h, read-out: GI; method in brief: as §1
# SR = experiment: Growth inhibition of human SR cells at 10 uM after 48 hrs by SRB assay relative to control; conditions: read-out: GI; method in brief: as §2
# SK-MEL-28 = experiment: Growth inhibition of human SK-MEL-28 cells at 10 uM after 48 hrs by SRB assay relative to control; conditions: SK-MEL-28, 48 h, read-out: GI; method in brief: as §1
# A549 = experiment: Growth inhibition of human A549 cells at 10 uM after 48 hrs by SRB assay relative to control; conditions: A549, 48 h, read-out: GI; method in brief: as §1
# TK-10 = experiment: Growth inhibition of human TK10 cells at 10 uM after 48 hrs by SRB assay relative to control; conditions: TK-10, 48 h, read-out: GI; method in brief: as §2
# NCI-H23 = experiment: Growth inhibition of human NCI-H23 cells at 10 uM after 48 hrs by SRB assay relative to control; conditions: NCI-H23, 48 h, read-out: GI; method in brief: as §1
# KM12 = experiment: Growth inhibition of human KM12 cells at 10 uM after 48 hrs by SRB assay relative to control; conditions: KM12, 48 h, read-out: GI; method in brief: as §1
# MDA-MB-468 = experiment: Growth inhibition of human MDA-MB-468 cells at 10 uM after 48 hrs by SRB assay relative to control; conditions: MDA-MB-468, 48 h, read-out: GI; method in brief: as §1
# Malme-3M = experiment: Growth inhibition of human MALME-3M cells at 10 uM after 48 hrs by SRB assay relative to control; conditions: read-out: GI; method in brief: as §1
# HCC 2998 = experiment: Growth inhibition of human HCC2998 cells at 10 uM after 48 hrs by SRB assay relative to control; conditions: HCC 2998, 48 h, read-out: GI; method in brief: as §1
# SNB-75 = experiment: Growth inhibition of human SNB75 cells at 10 uM after 48 hrs by SRB assay relative to control; conditions: SNB-75, 48 h, read-out: GI; method in brief: as §2
# MCF7 = experiment: Growth inhibition of human MCF7 cells at 10 uM after 48 hrs by SRB assay relative to control; conditions: MCF7, 48 h, read-out: GI; method in brief: as §1
# MDA-MB-435 = experiment: Growth inhibition of human MDA-MB-435 cells at 10 uM after 48 hrs by SRB assay relative to control; conditions: MDA-MB-435, 48 h, read-out: GI; method in brief: as §1
# SNB-19 = experiment: Growth inhibition of human SNB19 cells at 10 uM after 48 hrs by SRB assay relative to control; conditions: SNB-19, 48 h, read-out: GI; method in brief: as §2
SMILES,inhibition of growth at 10 µM (SN12C),inhibition of growth at 10 µM (NCI-H460),inhibition of growth at 10 µM (Hs-578T),inhibition of growth at 10 µM (CCRF-CEM),inhibition of growth at 10 µM (DU-145),inhibition of growth at 10 µM (OVCAR-3),inhibition of growth at 10 µM (OVCAR-4),inhibition of growth at 10 µM (SK-MEL-5),inhibition of growth at 10 µM (NCI-H226),inhibition of growth at 10 µM (UACC-62),inhibition of growth at 10 µM (ACHN),inhibition of growth at 10 µM (NCI-H522),inhibition of growth at 10 µM (K562),inhibition of growth at 10 µM (OVCAR-8),inhibition of growth at 10 µM (HOP-62),inhibition of growth at 10 µM (786-0),inhibition of growth at 10 µM (HCT-15),inhibition of growth at 10 µM (UACC-257),inhibition of growth at 10 µM (SW-620),inhibition of growth at 10 µM (RPMI-8226),further results
COc1ccc(NC(=O)c2cccc(-c3cc(=O)c4c(OC)c(OC)c(OC)cc4o3)c2)cc1,35%,33.9%,41.6%,50.7%,26.3%,54.3%,15.3%,59.1%,18.5%,35.2%,33.4%,39%,50.4%,46.1%,31%,29.3%,52.9%,-2.76%,6.52%,87.5%,inhibition of growth at 10 µM (RXF 393): 59.9%; inhibition of growth at 10 µM (MOLT-4): 36.8%; inhibition of growth at 10 µM (SR): 18.4%; inhibition of growth at 10 µM (SK-MEL-28): 28.7%; inhibition of growth at 10 µM (A549): 22.4%; inhibition of growth at 10 µM (TK-10): 15.7%; inhibition of growth at 10 µM (NCI-H23): 28.7%; inhibition of growth at 10 µM (KM12): 45.2%; inhibition of growth at 10 µM (MDA-MB-468): 24.3%; inhibition of growth at 10 µM (Malme-3M): 21.4%; inhibition of growth at 10 µM (HCC 2998): 26.3%; inhibition of growth at 10 µM (SNB-75): 19.7%; inhibition of growth at 10 µM (MCF7): 21.1%; inhibition of growth at 10 µM (MDA-MB-435): 23.8%; inhibition of growth at 10 µM (SNB-19): 8.54%
COc1cc2oc(-c3cccc(C(=O)Nc4ccccc4)c3)cc(=O)c2c(OC)c1OC,27.3%,11.2%,8%,35.1%,12.2%,12.3%,1.91%,35.3%,12.7%,29.8%,8.22%,21.9%,29.6%,34.9%,13.7%,7.46%,20.8%,5.48%,-0.72%,59.4%,inhibition of growth at 10 µM (RXF 393): 24.9%; inhibition of growth at 10 µM (MOLT-4): 43.2%; inhibition of growth at 10 µM (SR): 35.9%; inhibition of growth at 10 µM (SK-MEL-28): 8.31%; inhibition of growth at 10 µM (A549): 16.7%; inhibition of growth at 10 µM (TK-10): 8.98%; inhibition of growth at 10 µM (NCI-H23): 7.79%; inhibition of growth at 10 µM (KM12): 24.3%; inhibition of growth at 10 µM (MDA-MB-468): 9.98%; inhibition of growth at 10 µM (Malme-3M): 12.5%; inhibition of growth at 10 µM (HCC 2998): 1.29%; inhibition of growth at 10 µM (SNB-75): 7.02%; inhibition of growth at 10 µM (MCF7): 7.49%; inhibition of growth at 10 µM (MDA-MB-435): 8.87%; inhibition of growth at 10 µM (SNB-19): 4.37%
COc1cc2oc(-c3cccc(C(=O)Nc4ccc5c(c4)OCO5)c3)cc(=O)c2c(OC)c1OC,30.8%,26.9%,14%,36.6%,18.7%,12.7%,3.72%,47.2%,21.2%,19.1%,10.2%,26.9%,25.8%,45.9%,26.6%,7.44%,28.2%,5.96%,-4.89%,79.1%,inhibition of growth at 10 µM (RXF 393): 29%; inhibition of growth at 10 µM (MOLT-4): 35.2%; inhibition of growth at 10 µM (SR): 52.4%; inhibition of growth at 10 µM (SK-MEL-28): 20.4%; inhibition of growth at 10 µM (A549): 25.5%; inhibition of growth at 10 µM (TK-10): 16.1%; inhibition of growth at 10 µM (NCI-H23): 10.3%; inhibition of growth at 10 µM (KM12): 32.7%; inhibition of growth at 10 µM (MDA-MB-468): 1.72%; inhibition of growth at 10 µM (Malme-3M): 1.22%; inhibition of growth at 10 µM (HCC 2998): 2.03%; inhibition of growth at 10 µM (SNB-75): -1.27%; inhibition of growth at 10 µM (MCF7): 17.9%; inhibition of growth at 10 µM (MDA-MB-435): 4.94%; inhibition of growth at 10 µM (SNB-19): 5.13%
